Experimental data published in ChEMBL document CHEMBL1250467, “Design, synthesis, and anticonvulsant activity of new N-Mannich bases derived from spirosuccinimides and spirohydantoins” (Bioorg Med Chem, 2010).
Activity calls are given as the source filed them. The rule behind the calls is not given here.

Tests used:
[1] = system: Rattus norvegicus; experiment: Anticonvulsant activity in Sprague-Dawley rat assessed as protection against subcutaneous pentylenetetrazole-induced seizures at 50 mg/kg po after 4 hrs; format: functional
Outline: (§1)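 Oral fixed dose of 50 mg/kg in male Sprague–Dawley rats (0.5% methylcellulose/water suspension), four rats per group. Pentylenetetrazole 70 mg/kg given sc at each test time (0.25, 0.5, 1, 2, 4 h); protection from clonic seizures counted per four rats, with motor impairment studied in parallel.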

[2] = system: Rattus norvegicus; experiment: Anticonvulsant activity in Sprague-Dawley rat assessed as protection against maximal electroshock-induced seizures at 30 mg/kg po after 0.5 hrs; format: functional
Outline: (§2)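 Male Sprague–Dawley rats, four per group, given 30 mg/kg orally as a 0.5% methylcellulose/water suspension. MES protection scored at 0.25, 0.5, 1, 2 and 4 h after dosing, motor impairment checked in parallel; data are the number of the four rats protected.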

[3] = system: Rattus norvegicus; experiment: Anticonvulsant activity in po dosed Sprague-Dawley rat assessed as protection against maximal electroshock-induced seizures; format: functional
Outline: (§3)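 Male Sprague–Dawley rats dosed orally (0.5% methylcellulose/water suspension), groups of eight, tested at the previously estimated time of peak effect. Doses varied until at least three points lay in the 10–90% range of protection (MES, scPTZ) or minimal rotarod neurotoxicity. ED50/TD50 with 95% confidence intervals came from regression; PI = TD50/ED50.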

[4] = system: Rattus norvegicus; experiment: Anticonvulsant activity in Sprague-Dawley rat assessed as protection against maximal electroshock-induced seizures at 30 mg/kg po after 1 hr; format: functional; outline: as §2
[5] = system: Mus musculus; experiment: Anticonvulsant activity in CF1 albino mouse assessed as protection against subcutaneous pentylenetetrazole-induced seizures at 300 mg/kg, ip after 4 hrs; format: functional, organism-based; set-up: dose 300 mg/kg
Outline: (§4)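 Male CF-1 mice; compounds suspended in 0.5% methylcellulose/water and injected ip at 30, 100 and 300 mg/kg. MES, scPTZ (pentylenetetrazole 85 mg/kg sc at the test time) and rotarod neurotoxicity were scored at 0.5 and 4 h. Value is the lowest dose active or toxic in half or more of the animals; signs such as ataxia or tremor were recorded.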

[6] = system: Mus musculus; experiment: Anticonvulsant activity in ip dosed CF1 albino mouse assessed as dose required to protect against maximal electroshock-induced seizures after 4 hrs; format: functional; outline: as §4
[7] = system: Rattus norvegicus; experiment: Anticonvulsant activity in Sprague-Dawley rat assessed as protection against maximal electroshock-induced seizures at 30 mg/kg po after 4 hrs; format: functional; outline: as §2
[8] = system: Rattus norvegicus; experiment: Anticonvulsant activity in Sprague-Dawley rat assessed as protection against subcutaneous pentylenetetrazole-induced seizures at 50 mg/kg po after 2 hrs; format: functional; outline: as §1
[9] = system: Mus musculus; experiment: Anticonvulsant activity in ip dosed CF1 albino mouse assessed as dose required to protect against subcutaneous pentylenetetrazole-induced seizures after 0.5 hrs; format: functional; outline: as §4
[10] = system: Mus musculus; experiment: Anticonvulsant activity in ip dosed CF1 albino mouse assessed as dose required to protect against maximal electroshock-induced seizures after 0.5 hrs; format: functional; outline: as §4
[11] = system: Rattus norvegicus; experiment: Anticonvulsant activity in po dosed Sprague-Dawley rat assessed as time required to peak protection against seizures; format: functional
[12] = Neurotoxicity in po dosed Sprague-Dawley rat by rotarod test; format: toxicity, organism-based; settings: in vivo; outline: as §3
[13] = system: Rattus norvegicus; experiment: Anticonvulsant activity in Sprague-Dawley rat assessed as protection against subcutaneous pentylenetetrazole-induced seizures at 50 mg/kg po after 0.5 hrs; format: functional; outline: as §1
[14] = system: Rattus norvegicus; experiment: Anticonvulsant activity in po dosed Sprague-Dawley rat assessed as protection against subcutaneous pentylenetetrazole-induced seizures; format: functional; outline: as §3
[15] = system: Rattus norvegicus; experiment: Anticonvulsant activity in Sprague-Dawley rat assessed as protection against subcutaneous pentylenetetrazole-induced seizures at 50 mg/kg po after 0.25 hrs; format: functional, organism-based; set-up: dose 50 mg/kg; outline: as §1
[16] = system: Rattus norvegicus; experiment: Anticonvulsant activity in Sprague-Dawley rat assessed as protection against maximal electroshock-induced seizures at 30 mg/kg po after 2 hrs; format: functional; outline: as §2
[17] = system: Mus musculus; experiment: Neurotoxicity in CF1 albino mouse assessed as unable to grasp rotarod at 300 mg/kg, ip after 4 hrs by rotarod test; format: toxicity, organism-based; set-up: dose 300 mg/kg, route intraperitoneal; settings: in vivo; outline: as §4
[18] = system: Mus musculus; experiment: Neurotoxicity in CF1 albino mouse at 300 mg/kg, ip after 4 hrs by rotarod test; format: toxicity, organism-based; set-up: dose 300 mg/kg, route intraperitoneal; settings: in vivo; outline: as §4
[19] = system: Rattus norvegicus; experiment: Anticonvulsant activity in Sprague-Dawley rat assessed as protection against maximal electroshock-induced seizures at 30 mg/kg po after 0.25 hrs; format: functional; outline: as §2
[20] = system: Rattus norvegicus; experiment: Anticonvulsant activity in Sprague-Dawley rat assessed as protection against subcutaneous pentylenetetrazole-induced seizures at 50 mg/kg po after 1 hr; format: functional; outline: as §1
[21] = system: Mus musculus; experiment: Anticonvulsant activity in CF1 albino mouse assessed as protection against maximal electroshock-induced seizures at 300 mg/kg, ip after 4 hrs; format: functional, organism-based; set-up: dose 300 mg/kg; outline: as §4
[22] = system: Mus musculus; experiment: Neurotoxicity in ip dosed CF1 albino mouse assessed as dose required to cause toxicity after 4 hrs by rotarod test; format: organism-based; settings: in vivo; outline: as §4
[23] = system: Rattus norvegicus; experiment: Anticonvulsant activity in Sprague-Dawley rat assessed as protection against pilocarpine-induced status epilepticus at 600 mg/kg, ip measured after clonus of one of the fore limbs seizure stage; format: functional, organism-based; set-up: dose 600 mg/kg
Outline: (§5)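 Male Sprague–Dawley rats (150–180 g) received compound ip at 600 mg/kg, then a challenge dose of pilocarpine. Seizure severity graded on the Racine scale; rats were scored as protected or not, and body weight change was taken 24 h after the first stage III seizure.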

[24] = system: Rattus norvegicus; experiment: Toxicity in Sprague-Dawley rat assessed as change in body weight at 600 mg/kg, ip measured after 24 hrs of clonus of one of the fore limbs seizure stage in protected rat; format: organism-based; set-up: dose 600 mg/kg, route intraperitoneal; settings: in vivo; outline: as §5
[25] = system: Rattus norvegicus; experiment: Toxicity in Sprague-Dawley rat assessed as change in body weight at 600 mg/kg, ip measured after 24 hrs of clonus of one of the fore limbs seizure stage in non-protected rat; format: organism-based; set-up: dose 600 mg/kg, route intraperitoneal; settings: in vivo; outline: as §5
[26] = system: Mus musculus; experiment: Neurotoxicity in CF1 albino mouse assessed as myoclonic jerks at 100 mg/kg, ip after 4 hrs by rotarod test; format: toxicity, organism-based; set-up: dose 100 mg/kg, route intraperitoneal; settings: in vivo; outline: as §4
[27] = system: Mus musculus; experiment: Neurotoxicity in ip dosed CF1 albino mouse assessed as dose required to cause toxicity after 0.5 hrs by rotarod test; format: organism-based; settings: in vivo; outline: as §4
[28] = system: Rattus norvegicus; experiment: Anticonvulsant activity in Sprague-Dawley rat assessed as protection against pilocarpine-induced status epilepticus at 600 mg/kg, ip; format: functional, organism-based; set-up: dose 600 mg/kg; outline: as §5

| SMILES | Activity [1] [%] | Activity [2] | Activity [4] | Activity [5] | Activity [7] [%] | Activity [8] [%] | Activity [10] [mg/kg] | Activity [13] | Activity [15] | Activity [16] [%] | Activity [19] | Activity [20] | further results |
| --- | --- | --- | --- | --- | --- | --- | --- | --- | --- | --- | --- | --- | --- |
| O=C1CC2(CCc3ccccc3C2)C(=O)N1CN1CCOCC1 (stereo not given) | 25 | 25% | 25% | inactive | 50 | 25 | 100 | 25% | inactive | 25 | 50% | 25% | ED50 [3]: > 160 mg/kg; Activity [6]: 300 mg/kg; Activity [9]: 100 mg/kg; Time [11]: 0.5 h; TD50 [12]: > 500 mg/kg; ED50 [14]: > 150 mg/kg; Activity [17]: Non-toxic; Activity [18]: Non-toxic |
| O=C1CC2(CCc3ccccc3C2)C(=O)N1CN1CCN(c2ccc(F)cc2)CC1 (stereo not given) | 25 | inactive | inactive | inactive | 25 | 25 | 100 | inactive | inactive | 25 | inactive | inactive | Activity [21]: inactive; Activity [22]: 300 mg/kg; Activity [23]: inactive; Activity [24]: Non-toxic; Activity [25]: 20 g; Activity [26]: Toxic; Activity [27]: 300 mg/kg; Activity [28]: inactive |
